Experimental data from different studies.
PFF0160c E182D: Dihydroorotate dehydrogenase (quinone), mitochondrial (PFF0160c, Plasmodium falciparum, UniProt Q08210, E182D)
PFF0160c: Dihydroorotate dehydrogenase (quinone), mitochondrial (PFF0160c, Plasmodium falciparum, UniProt Q08210)
Nectin-4: Nectin-4 (Homo sapiens, UniProt Q96NY8)
SIGMAR1: Sigma non-opioid intracellular receptor 1 (SIGMAR1, Homo sapiens, UniProt Q99720)

SMILES | target | read-out | action | technique | measurement | result
COc1nc(NCC(C)C)nc(Oc2ccc(=O)n(Cc3ccccc3)n2)n1 | PFF0160c E182D | enzyme activity | inhibitor | absorbance | IC50 | 4640 nM
N[C@@H](C[C@]1(C(=O)O)C[C@H]2OC[C@@H](O)[C@@H](O)[C@H]2O1)C(=O)O | Glutamate receptor ionotropic, kainate 2 (Grik2, Rattus norvegicus, UniProt P42260, A518T) | ligand displacement | – | radioligand | Ki | 61 nM
Cc1cc(NC(=O)c2cc(S(=O)(=O)N3CCCCC3)ccc2C)no1 | PFF0160c | enzyme activity | inhibitor | absorbance | IC50 | 1700 nM
CCCC[C@@H]1NC(=O)[C@H](Cc2ccc(O)cc2)NC(=O)[C@@H]2CCCN2C(=O)[C@H](CC(=O)O)NC(=O)[C@H](C)NC(=O)[C@H](Cc2ccccc2)NC(=O)[C@@H]2CSCCC(=O)N3CN(CN(C3)C(=O)CCSCCC(=O)N[C@@H](CC(C)(C)C)C(=O)N3CCC[C@H]3C(=O)N[C@@H](CCC(=O)O)C(=O)N[C@H](CCCCNC(=O)CCc3cn(CCOCCOCCOCCN(CCOCCOCCOCCC(=O)N[C@H]4CSCCC(=O)N5CN6CN(C5)C(=O)CCSC[C@H](NC(=O)[C@@H](CC(=O)O)NC(=O)[C@H](Cc5cccc7ccccc57)NC(=O)[C@@H]5CCCN5C4=O)C(=O)N[C@@H](CCSC)C(=O)N[C@@H](CCCCNC(=N)N)C(=O)N[C@@H](CC(=O)O)C(=O)N[C@@H](Cc4c[nH]c5ccccc45)C(=O)N[C@@H](CO)C(=O)N[C@@H]([C@@H](C)O)C(=O)N4CCC[C@H]4C(=O)N4C[C@H](O)C[C@H]4C(=O)N[C@@H](Cc4c[nH]c5ccccc45)C(=O)N[C@H](C(N)=O)CSCCC6=O)CCOCCOCCOCCn4cc(CCC(=O)NCCCC[C@H]5NC(=O)[C@H](CCC(=O)O)NC(=O)[C@@H]6CCCN6C(=O)[C@H](CC(C)(C)C)NC(=O)CCSCCC(=O)N6CN7CN(C6)C(=O)CCSC[C@H](NC(=O)[C@H](Cc6ccc(O)cc6)NC(=O)[C@@H]6CCCN6C5=O)C(=O)N[C@@H](Cc5ccccc5)C(=O)N[C@@H](C)C(=O)N[C@@H](CC(=O)O)C(=O)N5CCC[C@H]5C(=O)N[C@@H](Cc5ccc(O)cc5)C(=O)N[C@@H](CCCC)C(=O)NCCSCCC7=O)nn4)nn3)C(=O)N3CCC[C@H]3C(=O)N[C@@H](Cc3ccc(O)cc3)C(=O)N2)C(=O)CCSCCNC1=O | Nectin-4 | binding | – | SPR | Kd | 4 nM
Cc1cc(Nc2ccc3c(c2)CCC3)n2ncnc2n1 | PFF0160c | enzyme activity | inhibitor | absorbance | IC50 | 695 nM
Fc1ccc([C@@H]2CCNC[C@H]2COc2ccc3c(c2)OCO3)cc1 | SIGMAR1 | ligand displacement | – | radioligand | Ki | 365 nM
CSc1nc2nc(C)c(Cc3cccc(C(F)(F)F)c3)c(C)n2n1 | PFF0160c E182D | enzyme activity | inhibitor | absorbance | IC50 | > 10000 nM
CCCC[C@@H]1NC(=O)[C@H](Cc2ccc(O)cc2)NC(=O)[C@@H]2CCCN2C(=O)[C@H](CC(=O)O)NC(=O)[C@H](C)NC(=O)[C@H](Cc2ccccc2)NC(=O)[C@@H]2CSCCC(=O)N3CN(CN(C3)C(=O)CCSC[C@@H](C(N)=O)NC1=O)C(=O)CCSCCC(=O)N[C@@H](CC(C)(C)C)C(=O)N1CCC[C@H]1C(=O)N[C@@H](CCC(=O)O)C(=O)N[C@H](CCCCNC(=O)CCc1cn(CCOCCOCCOCCOCCOCCC(=O)N[C@H]3CSCCC(=O)N4CN5CN(C4)C(=O)CCSC[C@H](NC(=O)[C@@H](CC(=O)O)NC(=O)[C@H](Cc4cccc6ccccc46)NC(=O)[C@@H]4CCCN4C3=O)C(=O)N[C@@H](CCSC)C(=O)N[C@@H](CCCCNC(=N)N)C(=O)N[C@@H](CC(=O)O)C(=O)N[C@@H](Cc3c[nH]c4ccccc34)C(=O)N[C@@H](CO)C(=O)N[C@@H]([C@@H](C)O)C(=O)N3CCC[C@H]3C(=O)N3C[C@H](O)C[C@H]3C(=O)N[C@@H](Cc3c[nH]c4ccccc34)C(=O)N[C@H](C(N)=O)CSCCC5=O)nn1)C(=O)N1CCC[C@H]1C(=O)N[C@@H](Cc1ccc(O)cc1)C(=O)N2 | Nectin-4 | binding | – | SPR | Kd | 1.4 nM
Cc1c(-c2ccccc2)oc2c(C(=O)OCCN3CCCCC3)cccc2c1=O | SIGMAR1 | ligand displacement | – | radioligand | Ki | > 10000 nM
CCCC[C@@H]1NC(=O)[C@H](Cc2ccc(O)cc2)NC(=O)[C@@H]2CCCN2C(=O)[C@H](CC(=O)O)NC(=O)[C@H](C)NC(=O)[C@H](Cc2ccccc2)NC(=O)[C@@H]2CSCCC(=O)N3CN(CN(C3)C(=O)CCSC[C@H](NC(C)=O)C(=O)N[C@@H](CC(C)(C)C)C(=O)N3CCC[C@H]3C(=O)N[C@@H](CCC(=O)O)C(=O)N[C@H](CCCCNC(=O)CCc3cn(CCOCCOCCOCCN(CCOCCOCCOCCC(=O)N[C@H]4CSCCC(=O)N5CN6CN(C5)C(=O)CCSC[C@H](NC(=O)[C@@H](CC(=O)O)NC(=O)[C@H](Cc5cccc7ccccc57)NC(=O)[C@@H]5CCCN5C4=O)C(=O)N[C@@H](CCSC)C(=O)N[C@@H](CCCCNC(=N)N)C(=O)N[C@@H](CC(=O)O)C(=O)N[C@@H](Cc4c[nH]c5ccccc45)C(=O)N[C@@H](CO)C(=O)N[C@@H]([C@@H](C)O)C(=O)N4CCC[C@H]4C(=O)N4C[C@H](O)C[C@H]4C(=O)N[C@@H](Cc4c[nH]c5ccccc45)C(=O)N[C@H](C(N)=O)CSCCC6=O)CCOCCOCCOCCn4cc(CCC(=O)NCCCC[C@H]5NC(=O)[C@H](CCC(=O)O)NC(=O)[C@@H]6CCCN6C(=O)[C@H](CC(C)(C)C)NC(=O)[C@@H](NC(C)=O)CSCCC(=O)N6CN7CN(C6)C(=O)CCSC[C@H](NC(=O)[C@H](Cc6ccc(O)cc6)NC(=O)[C@@H]6CCCN6C5=O)C(=O)N[C@@H](Cc5ccccc5)C(=O)N[C@@H](C)C(=O)N[C@@H](CC(=O)O)C(=O)N5CCC[C@H]5C(=O)N[C@@H](Cc5ccc(O)cc5)C(=O)N[C@@H](CCCC)C(=O)NCCSCCC7=O)nn4)nn3)C(=O)N3CCC[C@H]3C(=O)N[C@@H](Cc3ccc(O)cc3)C(=O)N2)C(=O)CCSCCNC1=O | Nectin-4 | binding | – | SPR | Kd | 2.8 nM
CC(CN1c2ccccc2Sc2ccccc21)N(C)C (stereo not drawn) | SIGMAR1 | ligand displacement | – | radioligand | Ki | 433 nM
CCCC[C@@H]1NC(=O)[C@H](Cc2ccc(O)cc2)NC(=O)[C@@H]2CCCN2C(=O)[C@H](CC(=O)O)NC(=O)[C@H](C)NC(=O)[C@H](Cc2ccccc2)NC(=O)[C@@H]2CSCCC(=O)N3CN(CN(C3)C(=O)CCSC[C@H](NC(C)=O)C(=O)N[C@@H](CC(C)(C)C)C(=O)N3CCC[C@H]3C(=O)N[C@@H](CCC(=O)O)C(=O)N[C@H](CCCCNC(=O)CCc3cn(CCOCCOCCOCCN(CCOCCOCCOCCC(=O)N[C@H]4CSCCC(=O)N5CN6CN(C5)C(=O)CCSC[C@H](NC(=O)[C@@H](CC(=O)O)NC(=O)[C@H](Cc5cccc7ccccc57)NC(=O)[C@@H]5CCCN5C4=O)C(=O)N[C@@H](CCSC)C(=O)N[C@@H](CCCCNC(=N)N)C(=O)N[C@@H](CC(=O)O)C(=O)N[C@@H](Cc4c[nH]c5ccccc45)C(=O)N[C@@H](CO)C(=O)N[C@@H]([C@@H](C)O)C(=O)N4CCC[C@H]4C(=O)N4C[C@H](O)C[C@H]4C(=O)N[C@@H](Cc4c[nH]c5ccccc45)C(=O)N[C@H](C(N)=O)CSCCC6=O)CCOCCOCCOCCn4cc(CCC(=O)NCCCC[C@H]5NC(=O)[C@H](CCC(=O)O)NC(=O)[C@@H]6CCCN6C(=O)[C@H](CC(C)(C)C)NC(=O)[C@@H](NC(C)=O)CSCCC(=O)N6CN7CN(C6)C(=O)CCSC[C@H](NC(=O)[C@H](Cc6ccc(O)cc6)NC(=O)[C@@H]6CCCN6C5=O)C(=O)N[C@@H](Cc5ccccc5)C(=O)N[C@@H](C)C(=O)N[C@@H](CC(=O)O)C(=O)N5CCC[C@H]5C(=O)N[C@@H](Cc5ccc(O)cc5)C(=O)N[C@@H](CCCC)C(=O)N[C@H](C(N)=O)CSCCC7=O)nn4)nn3)C(=O)N3CCC[C@H]3C(=O)N[C@@H](Cc3ccc(O)cc3)C(=O)N2)C(=O)CCSC[C@@H](C(N)=O)NC1=O | Nectin-4 | binding | – | SPR | Kd | 3.9 nM
FC(F)(F)c1ccc2c(c1)N(CCCN1CCN(CCCl)CC1)c1ccccc1S2 | SIGMAR1 | ligand displacement | – | radioligand | Ki | 580 nM
CCCC[C@@H]1NC(=O)[C@H](Cc2ccc(O)cc2)NC(=O)[C@@H]2CCCN2C(=O)[C@H](CC(=O)O)NC(=O)[C@H](C)NC(=O)[C@H](Cc2ccccc2)NC(=O)[C@@H]2CSCCC(=O)N3CN(CN(C3)C(=O)CCSC[C@H](NC(C)=O)C(=O)N[C@@H](CC(C)(C)C)C(=O)N3CCC[C@H]3C(=O)N[C@@H](CCC(=O)O)C(=O)N[C@H](CCCCNC(=O)CCc3cn(CCOCCOCCOCCOCCOCCC(=O)N[C@H]4CSCCC(=O)N5CN6CN(C5)C(=O)CCSC[C@H](NC(=O)[C@@H](CC(=O)O)NC(=O)[C@H](Cc5cccc7ccccc57)NC(=O)[C@@H]5CCCN5C4=O)C(=O)N[C@@H](CCSC)C(=O)N[C@@H](CCCCNC(=N)N)C(=O)N[C@@H](CC(=O)O)C(=O)N[C@@H](Cc4c[nH]c5ccccc45)C(=O)N[C@@H](CO)C(=O)N[C@@H]([C@@H](C)O)C(=O)N4CCC[C@H]4C(=O)N4C[C@H](O)C[C@H]4C(=O)N[C@@H](Cc4c[nH]c5ccccc45)C(=O)N[C@H](C(N)=O)CSCCC6=O)nn3)C(=O)N3CCC[C@H]3C(=O)N[C@@H](Cc3ccc(O)cc3)C(=O)N2)C(=O)CCSC[C@@H](C(N)=O)NC1=O | Nectin-4 | binding | – | SPR | Kd | 2 nM
CN1CCN(C2=Nc3ccccc3Oc3ccc(Cl)cc32)CC1 | SIGMAR1 | ligand displacement | – | radioligand | Ki | > 10000 nM
